Results as given in ChEMBL document CHEMBL1212785, “In vitro potency of CXA-101, a novel cephalosporin, against Pseudomonas aeruginosa displaying various resistance phenotypes, including multidrug resistance” (2010).
In brackets after ≈: the same amount, converted by molar mass.

Experiments:
Assay type in all cases: functional
[1] = test system: Pseudomonas aeruginosa; assay: Antimicrobial activity against drug resistant Pseudomonas aeruginosa isolates by broth microdilution method
Outline: (§1)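 Nonduplicate, nonurine, drug-resistant clinical isolates collected from 40 US hospitals, October 2005 to March 2008. MICs determined by CLSI reference broth microdilution. The cephalosporin was tested alone and with tazobactam fixed at 4 μg/ml. Comparators were tested by the same method. P. aeruginosa ATCC 27853 served as quality control, with ranges of 0.25 to 1 μg/ml for both regimens.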

[2] = test system: Pseudomonas aeruginosa; assay: Antimicrobial activity against multidrug resistant Pseudomonas aeruginosa isolates by broth microdilution method; outline: as §1
[3] = test system: Pseudomonas aeruginosa; assay: Antimicrobial activity against imipenem resistant Pseudomonas aeruginosa isolates by broth microdilution method; outline: as §1
[4] = test system: Pseudomonas aeruginosa; assay: Antimicrobial activity against Ceftazidime resistant Pseudomonas aeruginosa isolates by broth microdilution method; outline: as §1
[5] = test system: Pseudomonas aeruginosa; assay: Antimicrobial activity against piperacillin-tazobactam resistant Pseudomonas aeruginosa isolates by broth microdilution method; outline: as §1
[6] = test system: Pseudomonas aeruginosa; assay: Antimicrobial activity against tobramycin resistant Pseudomonas aeruginosa isolates by broth microdilution method; outline: as §1

Compound | MIC50 [1] [µg/mL] | MIC90 [1] [µg/mL] | MIC50 [2] [µg/mL] | MIC90 [2] [µg/mL] | MIC50 [3] [µg/mL] | MIC90 [3] [µg/mL] | MIC50 [4] [µg/mL] | MIC90 [4] [µg/mL] | MIC50 [5] [µg/mL] | MIC90 [5] [µg/mL] | MIC50 [6] [µg/mL] | MIC90 [6] [µg/mL] | MIC [3] [µg/mL]
CO/N=C(\C(=O)N[C@@H]1C(=O)N2C(C(=O)[O-])=C(C[N+]3(C)CCCC3)CS[C@H]12)c1csc(N)n1 [CEFEPIME] | 16 (≈ 33.3 µM) | 64 (≈ 133 µM) | 16 (≈ 33.3 µM) | 64 (≈ 133 µM) | 8 (≈ 16.6 µM) | 32 (≈ 66.6 µM) | 256 (≈ 533 µM) | 256 (≈ 533 µM) | 16 | 32 |  |  | 
CC(C)(O/N=C(\C(=O)N[C@@H]1C(=O)N2C(C(=O)[O-])=C(C[n+]3ccccc3)CS[C@H]12)c1csc(N)n1)C(=O)O [CEFTAZIDIME] | 16 (≈ 29.3 µM) | 128 (≈ 234 µM) | 64 (≈ 117 µM) | 256 (≈ 468 µM) | 16 (≈ 29.3 µM) | 128 (≈ 234 µM) | 16 (≈ 29.3 µM) | 64 (≈ 117 µM) | 32 | 128 |  |  | 
Cn1c(N)c(NC(=O)NCCN)c[n+]1CC1=C(C(=O)O)N2C(=O)[C@@H](NC(=O)/C(=N\OC(C)(C)C(=O)[O-])c3nsc(N)n3)[C@H]2SC1 [CEFTOLOZANE] | 2 (≈ 3 µM) | 2 (≈ 3 µM) | 2 (≈ 3 µM) | > 64 | 2 (≈ 3 µM) | 8 (≈ 12 µM) | 4 (≈ 6 µM) | 16 (≈ 24 µM) | 2 | 8 | 2 (≈ 3 µM) | 64 (≈ 96 µM) | 
O=C(O)c1cn(C2CC2)c2cc(N3CCNCC3)c(F)cc2c1=O [CIPROFLOXACIN] |  |  | 32 (≈ 96.6 µM) | 64 (≈ 193 µM) | 8 (≈ 24.1 µM) | 64 (≈ 193 µM) | 2 (≈ 6.04 µM) | 32 (≈ 96.6 µM) | 1 | 32 | 32 (≈ 96.6 µM) | 128 (≈ 386 µM) | 
C[C@@H](O)[C@H]1C(=O)N2C(C(=O)O)=C(SCCNC=N)C[C@H]12 [IMIPENEM ANHYDROUS] | 8 (≈ 26.7 µM) | 32 (≈ 107 µM) | 16 (≈ 53.4 µM) | 128 (≈ 428 µM) | 16 (≈ 53.4 µM) | 32 (≈ 107 µM) | 64 (≈ 214 µM) | 256 (≈ 855 µM) | 64 | 256 | 128 (≈ 428 µM) | 256 (≈ 855 µM) | 16 (≈ 53.4 µM)
C[C@H]1COc2c(N3CCN(C)CC3)c(F)cc3c(=O)c(C(=O)O)cn1c23.C[C@H]1COc2c(N3CCN(C)CC3)c(F)cc3c(=O)c(C(=O)O)cn1c23.O [LEVOFLOXACIN] | 8 | 64 | 32 | 128 | 16 | 64 | 4 | 64 | 4 | 64 | 32 | 128 | 
C[C@@H](O)[C@H]1C(=O)N2C(C(=O)O)=C(S[C@@H]3CN[C@H](C(=O)N(C)C)C3)[C@H](C)[C@H]12 [MEROPENEM] | 8 (≈ 20.9 µM) | 32 (≈ 83.4 µM) | 16 (≈ 41.7 µM) | 128 (≈ 334 µM) | 16 (≈ 41.7 µM) | 32 (≈ 83.4 µM) | 4 (≈ 10.4 µM) | 32 (≈ 83.4 µM) | 2 | 32 | 16 (≈ 41.7 µM) | 128 (≈ 334 µM) | 
NC[C@H]1O[C@H](O[C@H]2[C@H](O)[C@@H](O[C@H]3O[C@H](CO)[C@@H](O)[C@H](N)[C@H]3O)[C@H](N)C[C@@H]2N)[C@H](N)C[C@@H]1O [TOBRAMYCIN] | 2 (≈ 4.28 µM) | 128 (≈ 274 µM) | 128 (≈ 274 µM) | 256 (≈ 548 µM) | 1 (≈ 2.14 µM) | 64 (≈ 137 µM) | 1 (≈ 2.14 µM) | 4 (≈ 8.56 µM) | 1 | 4 | 32 (≈ 68.4 µM) | 128 (≈ 274 µM) | 
